Published values collected from several papers.
nupG: nupG (Escherichia coli, UniProt P0AFF4)
OPRL1: Nociceptin receptor (OPRL1, Homo sapiens, UniProt P41146)
CA14: Carbonic anhydrase 14 (CA14, Homo sapiens, UniProt Q9ULX7)
PIK3C3: Phosphatidylinositol 3-kinase catalytic subunit type 3 (PIK3C3, Homo sapiens, UniProt Q8NEB9)

Compound | target | observed | mode | method | setting | endpoint | value
COc1ccc2c(c1)c(CC(=O)O)c(C)n2C(=O)c1ccc(Cl)cc1 | Peroxisome proliferator-activated receptor gamma (Pparg, Mus musculus, UniProt P37238) | reporter gene | agonist | luciferase | – | EC50 | 12.1 µM
Cc1cn([C@H]2C[C@H](O)[C@@H](CO)O2)c(=O)[nH]c1=O | nupG | binding | – | ITC | – | Kd | 162 µM
CCOCc1nc(O)c(-c2nnc(Cc3ccc(Cl)cn3)o2)c(O)c1-c1c(OC)cccc1OC | Apelin receptor (APLNR, Homo sapiens, UniProt P35414) | cell-free assay | – | radioligand | – | Kd | 0.00015 µM
Oc1ccccc1F | Iodotyrosine deiodinase (Haliscomenobacter hydrossis, UniProt F4KU78) | binding | – | fluorescence | – | Kd | 20000 µM
Nc1nc2c(ncn2[C@@H]2O[C@H](CO)[C@@H](O)[C@H]2O)c(=O)[nH]1 | nupG | binding | – | ITC | – | Kd | 46.7 µM
CCOC(=O)[C@@]12C[C@@H]1[C@@H](n1cnc3c(NC)nc(C#Cc4ccc(Cl)s4)nc31)[C@H](O)[C@@H]2O | OPRL1 | ligand displacement | – | radioligand | – | Ki | > 10 µM
Cc1occc(=S)c1O | CA14 | enzyme activity | inhibitor | stopped-flow | – | Ki | 6.7 µM
C[C@]12CCC3=C4CCC(=O)C=C4CC[C@H]3[C@@H]1CC[C@@]2(O)CC#N | Estrogen receptor (ESR1, Homo sapiens, UniProt P03372) | reporter gene | agonist | – | – | EC50 | > 25 µM
Cc1cc(Nc2cc3ncccc3c(N[C@@H]3C[C@H]4CC[C@@H](C3)N4CCC#N)n2)n[nH]1 | Death-associated protein kinase 3 (DAPK3, Homo sapiens, UniProt O43293) | binding | – | competition with immobilised ligand | – | Kd | 0.019 µM
C=CC(=O)N1CCC(C(=O)NCC(=O)N2CCN(c3nc(-c4cnc(N)nc4C(F)F)nc(N4CCOCC4)n3)CC2)CC1 | PIK3C3 | binding | – | competition with immobilised ligand | – | Kd | 0.054 µM
C[C@]12CC[C@H](O)CC1=CC[C@@H]1[C@@H]2CC[C@]2(C)C(c3cccnc3)=CC[C@@H]12 | Estrogen receptor (ESR1, Homo sapiens, UniProt P03372, Y537C) | ligand displacement in cells | – | radioligand | – | Ki | 0.25 µM
C=C(C)[C@@H]1CC=C(C)C(=O)C1 | OR1A1 (Homo sapiens, UniProt Q9P1Q5) | cAMP | agonist | luciferase | – | EC50 | 7.29 µM
CNCC[C@@H](Oc1ccccc1CCCF)c1ccccc1 | Norepinephrine transporter (Slc6a2, Rattus norvegicus, UniProt Q9WTR4) | ligand displacement | – | radioligand | cell membranes | Ki | 0.023 µM
CCOC(=O)[C@@]12C[C@@H]1[C@@H](n1ccc3c(NC)nc(C#Cc4ccccc4)nc31)[C@H](O)[C@@H]2O | OPRL1 | ligand displacement | – | radioligand | – | Ki | > 10 µM
On1ccccc1=S | CA14 | enzyme activity | inhibitor | stopped-flow | – | Ki | 7.1 µM
C=CC(=O)N1CCC(C(=O)N(C)CC(=O)N2CCN(c3nc(-c4cnc(N)nc4C(F)F)nc(N4CCOCC4)n3)CC2)CC1 | PIK3C3 | binding | – | competition with immobilised ligand | – | Kd | 0.275 µM
Nc1nc2c(ncn2[C@@H]2O[C@H](COP(=O)(O)OP(=O)(O)O)[C@@H](OP(=O)(O)OP(=O)(O)O)[C@H]2O)c(=O)[nH]1 | pgk (Escherichia coli, UniProt P0A799) | binding | – | ITC | – | Kd | 493 µM
CCCNc1nc2ccccc2n1Cc1ccc(Cl)cc1 | Alpha-2C adrenergic receptor (ADRA2C, Homo sapiens, UniProt P18825) | ligand displacement | – | radioligand | – | Ki | 0.434 µM
N[C@H]1C[C@@H](C(=O)O)CC1=C(C(F)(F)F)C(F)(F)F | Ornithine aminotransferase, mitochondrial (OAT, Homo sapiens, UniProt P04181) | binding | – | stopped-flow | – | Kd | 3000 µM
C[C@H]1Oc2cc(cnc2N)-c2c(nn(C)c2C#N)CN(C)C(=O)c2ccc(F)cc21 | Serine/threonine-protein kinase PLK4 (PLK4, Homo sapiens, UniProt O00444) | cell-free assay | – | – | lysate | Ki | 0.107 µM
O=c1ccn([C@@H]2O[C@H](COP(=O)(O)OP(=O)(O)O[C@H]3OC[C@@H](O)[C@H](O)[C@H]3O)[C@@H](O)[C@H]2O)c(=O)[nH]1 | UDP-glucose 6-dehydrogenase (UGDH, Homo sapiens, UniProt O60701) | enzyme activity | inhibitor | – | – | Ki | 0.18 µM
